# Screening data (PubChem)
# TNAP inh hi DEA – blocks human TNAP under high phosphate acceptor concentration. AID 1135. purified TNAP, CDP-star luminescence, 1 M DEA. inhibition, % at 20 µM. hit rate 0.03% among 200,000. P05186;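 active = over 50% inhibition of tissue-nonspecific alkaline phosphatase at 20 µM in the single-dose screen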;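 also: plate controls were DMSO wells for no effect and EDTA-quenched wells as full inhibition for full effect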
# Target sequence (P05186 whole entry, looked up): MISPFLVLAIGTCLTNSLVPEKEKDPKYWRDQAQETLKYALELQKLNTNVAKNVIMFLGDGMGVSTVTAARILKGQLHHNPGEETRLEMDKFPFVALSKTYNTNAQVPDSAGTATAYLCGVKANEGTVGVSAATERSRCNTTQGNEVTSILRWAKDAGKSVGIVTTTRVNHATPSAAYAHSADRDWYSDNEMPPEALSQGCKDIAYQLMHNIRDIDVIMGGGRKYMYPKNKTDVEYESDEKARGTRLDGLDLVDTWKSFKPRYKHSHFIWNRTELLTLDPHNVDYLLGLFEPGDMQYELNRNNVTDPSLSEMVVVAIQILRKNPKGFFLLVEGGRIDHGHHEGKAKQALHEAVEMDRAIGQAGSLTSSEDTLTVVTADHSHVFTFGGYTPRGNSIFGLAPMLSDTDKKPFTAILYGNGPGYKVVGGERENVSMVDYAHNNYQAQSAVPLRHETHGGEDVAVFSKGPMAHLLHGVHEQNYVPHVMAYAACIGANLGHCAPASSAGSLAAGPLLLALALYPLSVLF
# PMI act hi M6P – increases human PMI activity with near-saturating mannose 6-phosphate; P34949; coupled PMI enzyme assay, resazurin fluorescence, 20 min; stronger effect = higher value; 1 = untreated enzyme, 0 = substrate-free blank; activation factor at 20 µM; hit rate 0.34% among 190,000; AID 1216;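 active = activation factor of 2 or more at 20 µM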
#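 test system = human PMI in coupled enzyme assay | medium = HEPES-buffered pH 7.4 with magnesium and detergent | also added = 1.0 mM mannose-6-phosphate substrate with 0.22 mM NADP+ | compound = 20 µM single dose | times = 20 min incubation at room temperature | measured by = resorufin fluorescence (Ex 544/Em 590 nm) from resazurin via diaphorase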
# PMI act – increases human mannose-6-phosphate isomerase activity | activation factor at 20 µM | P34949 | hit rate 0.005% among 190,000 | purified human PMI, coupled resazurin fluorescence, 20 min; stronger effect = higher value; 1 = vehicle control, 0 substrate-free wells;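 active = activation factor of 2 or more at 20 µM, relative to plate controls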
# TNAP act hi DEA – increases human TNAP activity under high phosphate acceptor concentration; P05186; purified TNAP, CDP-star luminescence, 1 M DEA, 30 min; stronger effect = higher value; 0 = EDTA background, 1 = DMSO-only activity; activation factor at 20 µM; 200,000 tested, under 10 active; AID 1136;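 active = activation factor at least 2 at 20 µM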
#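 system = human TNAP | amount = enzyme diluted 1/800 final | reagent = 100 µM CDP-star substrate | signal = luminescent substrate turnover signal | dosing = one dose, 20 µM | benchmarks = EDTA negative control, DMSO positive control | measure = activation factor | timing = 30 min reaction, room temperature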
# TNAP inh noacc – inhibitors of human TNAP without phosphate acceptor; inhibition, % at 20 µM; hit rate 0.26% among 200,000; purified TNAP, CDP-star luminescence, 30 min;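 active = tissue-nonspecific alkaline phosphatase inhibition above about 50% at 20 µM in the single-dose screen, limit read from the data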;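 also: 0% = DMSO negative control and 100% = EDTA positive control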
# * = called active by the depositor. Hits are enriched below; roughly 0.62% of the tested compounds scored in any of these assays.
SMILES,TNAP inh hi DEA,PMI act hi M6P,PMI act,TNAP act hi DEA,TNAP inh noacc
C/C(=N\Nc1cccc(Cl)c1)c1ccc(-n2ccnc2)cc1,-4.4,2.6*,1.8,1,-2.3
C=CCn1c(C2CCCCC2)n[nH]c1=S,-2.0,0.9,1,1,28.6
[O-]C1=N/[N+](=C/c2ccccc2Cl)CC1,-4.0,2*,1.5,1,-9.3
COc1ccc(/C=N\NC(=O)c2ccc(=O)[nH]n2)cc1O,5.5,0.9,0.9,0.9,-9.6
CCCCCC(=O)NNC1=NCC(Cc2cccc(Cl)c2)S1 (configuration not stated),-8.0,1.1,1,1.1,-112.7
CN=c1scc(C)n1/N=C/c1ccc(O)cc1,-1.8,0.9,0.9,1,-3.5
CCOC(=O)CC1COCCN1Cc1cn(C)nc1-c1ccccc1F (configuration not stated),-6.7,1,1.1,1.1,-13.1
CC(CN(C)Cc1ccccc1)OC(=O)c1cccc(F)c1 (configuration not stated),-1.7,2.4*,1.6,1,-4.0
Cc1cc(C)cc(NC(=S)NCCN(C2CCCCC2)C2CCCC2)c1,-10.8,1,1,1.1,-27.3
Cc1ccc(S(=O)(=O)N/N=C2\C(=O)C3(C)CCC2C3(C)C)cc1 (configuration not stated),-5.5,2.1*,1.8,1.1,-3.9
O=C(Cc1ccc(Cl)cc1)Nc1ccc(SC(F)F)cc1,0.0,0.8,0.9,1,1.9
CCn1c(C)nc2cc(C(=O)NNC(=O)Nc3cccc(Cl)c3)ccc21,-8.1,1,1,1.1,-52.0
NC(=O)N1CCC2(CC1)NC(=O)N(c1ccccc1)N2,1.1,2.5*,1.6,1,-11.0
C/C(=N\NC(=O)c1ccccc1O)c1c(O)cc(C)oc1=O,-2.5,1.1,1.1,1,-5.6
FC(F)(F)c1cccc(-c2ccn3ncnc3n2)c1,-2.3,1,1.1,1,-1.7
CC(=O)CCc1c(C)c2cccc(C)c2[nH]c1=O,-4.5,0.9,0.9,1,-13.7
O=C1/C(=C/c2ccc(O)c(O)c2)SC(=S)N1Nc1ccccc1,88.4*,0.8,0.5,0.1,93.7*
O=C(CNS(=O)(=O)c1ccccc1)N/N=C/c1ccc(O)cc1,-1.0,1,1.1,1,-3.8
Cc1cccc2sc(NNC(=O)c3ccc(S(=O)(=O)N4CCc5ccccc5C4)cc3)nc12,0.0,2.1*,1.7,1,0.0
CN1/C(=C\C=C2/SC(=S)NC2=O)C(C)(C)c2ccccc21,50.8*,0.7,0.8,0.5,40.8
Cc1ccc2c(c1)sc(C)[n+]2CCCS(=O)(=O)[O-],-4.4,0.9,0.9,1,-10.0
COC(=O)c1cc(-c2cccc(OC)c2)n[nH]1,-2.8,1,1,1,46.4
CC(C)CN(C(=O)CN1CCN(c2ccc([N+](=O)[O-])cc2)CC1)c1c(N)n(CC(C)C)c(=O)[nH]c1=O,2.6,1,1.1,1,-4.1
COc1ccc2oc(=O)c(/C(C)=N/Nc3nc(-c4cc(C)ccc4C)cs3)cc2c1,0.7,2.3*,1.6,1,22.0
O=[N+]([O-])c1ccc(O)c(/C=N/NC2=NS(=O)(=O)c3ccccc32)c1,10.0,1.3,1,0.9,73.4*
C=CCN=c1scc(C)n1/N=C/c1ccc(O)c(O)c1,7.5,0.8,0.5,0.9,77.2*
COc1ccc(S(=O)(=O)N2CCOCC2)cc1NC(=O)COc1cccnc1[N+](=O)[O-],-2.7,0.9,1,1,-12.8
CC(=O)c1ccc2noc(-c3ccc(C)cc3)c2c1,6.9,2*,1.9,0.9,-3.6
CC[n+]1ccc(/C=C/c2ccc(N(C)C)cc2)c2ccccc21,54.2*,1,1,0.5,52.5*
CC(C)(C)C(=O)CNCC(=O)C(C)(C)C,-5.6,2.1*,1.8,1.1,-5.6
